Experimental data taken from ChEMBL document CHEMBL1671716, “Antimicrobial susceptibility patterns for recent clinical isolates of anaerobic bacteria in South Korea” (2010).

Tests used:
Assay type in all cases: functional
[1] = system: Bacteroides thetaiotaomicron; test: Antimicrobial activity against Bacteroides thetaiotaomicron after 48 hrs by agar dilution method in presence of 4 ug/ml beta-lactamase inhibitor Tazobactam
Method in brief: (§1)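 MICs by CLSI agar dilution for piperacillin combined with tazobactam, with tazobactam held constant at 4 μg/ml. Clinical anaerobe isolates inoculated at 10^5 CFU by Steers replicator. Plates kept in an anaerobic chamber at 37°C for 48 h.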

[2] = system: Phocaeicola vulgatus; test: Antimicrobial activity against Bacteroides vulgatus after 48 hrs by agar dilution method in presence of 4 ug/ml beta-lactamase inhibitor Tazobactam; method in brief: as §1
[3] = system: Bacteroides thetaiotaomicron; test: Antimicrobial activity against Bacteroides thetaiotaomicron assessed as percent resistant isolates after 48 hrs by agar dilution method in presence of 4 ug/ml beta-lactamase inhibitor Tazobactam
Method in brief: (§2)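 CLSI agar dilution on recent Korean clinical anaerobe isolates. Inoculum 10^5 CFU per spot by replicator. Plates incubated in an anaerobic chamber at 37°C for 48 h. For piperacillin plus tazobactam, tazobactam was held constant at 4 μg/ml. Resistance and susceptibility rates derived from MICs.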

[4] = system: Parabacteroides distasonis; test: Antimicrobial activity against Bacteroides distasonis assessed as percent resistant isolates after 48 hrs by agar dilution method in presence of 4 ug/ml beta-lactamase inhibitor Tazobactam; method in brief: as §2
[5] = system: Phocaeicola vulgatus; test: Antimicrobial activity against Bacteroides vulgatus assessed as percent resistant isolates after 48 hrs by agar dilution method in presence of 4 ug/ml beta-lactamase inhibitor Tazobactam; method in brief: as §2
[6] = system: Hoylesella oralis; test: Antimicrobial activity against Prevotella oralis after 48 hrs by agar dilution method in presence of 4 ug/ml beta-lactamase inhibitor Tazobactam
Method in brief: (§3)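 CLSI agar dilution (M11-A7); inoculum 10^5 CFU applied by replicator; plates incubated anaerobically 48 h at 37°C. For piperacillin-tazobactam, tazobactam held constant at 4 μg/ml.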

[7] = system: Prevotella intermedia; test: Antimicrobial activity against Prevotella intermedia assessed as percent susceptible isolates after 48 hrs by agar dilution method in presence of 4 ug/ml beta-lactamase inhibitor Tazobactam; method in brief: as §3
[8] = system: Prevotella bivia; test: Antimicrobial activity against Prevotella bivia assessed as percent susceptible isolates after 48 hrs by agar dilution method in presence of 4 ug/ml beta-lactamase inhibitor Tazobactam; method in brief: as §3
[9] = system: Prevotella bivia; test: Antimicrobial activity against Prevotella bivia assessed as percent resistant isolates after 48 hrs by agar dilution method in presence of 4 ug/ml beta-lactamase inhibitor Tazobactam; method in brief: as §2
[10] = system: Porphyromonas asaccharolytica; test: Antimicrobial activity against Porphyromonas asaccharolytica after 48 hrs by agar dilution method in presence of 4 ug/ml beta-lactamase inhibitor Tazobactam; method in brief: as §3
[11] = system: Fusobacterium varium; test: Antimicrobial activity against Fusobacterium varium after 48 hrs by agar dilution method in presence of 4 ug/ml beta-lactamase inhibitor Tazobactam; method in brief: as §3
[12] = system: Fusobacterium nucleatum; test: Antimicrobial activity against Fusobacterium nucleatum after 48 hrs by agar dilution method in presence of 4 ug/ml beta-lactamase inhibitor Tazobactam; method in brief: as §3
[13] = system: Anaerococcus prevotii; test: Antimicrobial activity against Anaerococcus prevotii after 48 hrs by agar dilution method in presence of 4 ug/ml beta-lactamase inhibitor Tazobactam; method in brief: as §1
[14] = system: Anaerococcus prevotii; test: Antimicrobial activity against Anaerococcus prevotii assessed as percent resistant isolates after 48 hrs by agar dilution method in presence of 4 ug/ml beta-lactamase inhibitor Tazobactam; method in brief: as §2
[15] = system: Peptoniphilus asaccharolyticus; test: Antimicrobial activity against Peptoniphilus asaccharolyticus assessed as percent susceptible isolates after 48 hrs by agar dilution method in presence of 4 ug/ml beta-lactamase inhibitor Tazobactam; method in brief: as §3
[16] = system: Peptoniphilus asaccharolyticus; test: Antimicrobial activity against Peptoniphilus asaccharolyticus assessed as percent resistant isolates after 48 hrs by agar dilution method in presence of 4 ug/ml beta-lactamase inhibitor Tazobactam; method in brief: as §2
[17] = system: Finegoldia magna; test: Antimicrobial activity against Finegoldia magna after 48 hrs by agar dilution method in presence of 4 ug/ml beta-lactamase inhibitor Tazobactam; method in brief: as §3
[18] = system: Finegoldia magna; test: Antimicrobial activity against Finegoldia magna assessed as percent resistant isolates after 48 hrs by agar dilution method in presence of 4 ug/ml beta-lactamase inhibitor Tazobactam; method in brief: as §2
[19] = system: Clostridioides difficile; test: Antimicrobial activity against Clostridium difficile after 48 hrs by agar dilution method in presence of 4 ug/ml beta-lactamase inhibitor Tazobactam; method in brief: as §3
[20] = system: Actinomyces israelii; test: Antimicrobial activity against Actinomyces israelii after 48 hrs by agar dilution method in presence of 4 ug/ml beta-lactamase inhibitor Tazobactam; method in brief: as §1
[21] = system: Actinomyces israelii; test: Antimicrobial activity against Actinomyces israelii assessed as percent resistant isolates after 48 hrs by agar dilution method in presence of 4 ug/ml beta-lactamase inhibitor Tazobactam; method in brief: as §2
[22] = system: Schaalia meyeri; test: Antimicrobial activity against Actinomyces meyeri assessed as percent resistant isolates after 48 hrs by agar dilution method in presence of 4 ug/ml beta-lactamase inhibitor Tazobactam; method in brief: as §2
[23] = system: Bifidobacterium adolescentis; test: Antimicrobial activity against Bifidobacterium adolescentis assessed as percent resistant isolates after 48 hrs by agar dilution method in presence of 4 ug/ml beta-lactamase inhibitor Tazobactam; method in brief: as §2
[24] = system: Eggerthella lenta; test: Antimicrobial activity against Eubacterium lentum assessed as percent resistant isolates after 48 hrs by agar dilution method in presence of 4 ug/ml beta-lactamase inhibitor Tazobactam; method in brief: as §2
[25] = system: Eubacterium sp.; test: Antimicrobial activity against Eubacterium sp. after 48 hrs by agar dilution method in presence of 4 ug/ml beta-lactamase inhibitor Tazobactam; method in brief: as §3

CCN1CCN(C(=O)N[C@@H](C(=O)N[C@@H]2C(=O)N3[C@@H]2SC(C)(C)[C@@H]3C(=O)O)c2ccccc2)C(=O)C1=O [PIPERACILLIN]
MIC50 [1]: 8 µg/mL | MIC90 [1]: 64 µg/mL | MIC50 [2]: 8 µg/mL | MIC90 [2]: 64 µg/mL | Activity [3]: 7% | Activity [4]: 7% | Activity [5]: 7% | MIC50 [6]: ≤ 0.03 µg/mL | MIC90 [6]: 4 µg/mL | Activity [7]: 100% | Activity [8]: 100% | Activity [9]: 0% | MIC [10]: 0.03 µg/mL | MIC [11]: 0.03 µg/mL | MIC [12]: 0.03 µg/mL | MIC50 [13]: 0.125 µg/mL | MIC90 [13]: 0.125 µg/mL | Activity [14]: 0% | Activity [15]: 100% | Activity [16]: 0% | MIC50 [17]: 0.06 µg/mL | MIC90 [17]: 0.125 µg/mL | Activity [18]: 0% | MIC50 [19]: 4 µg/mL | MIC90 [19]: 8 µg/mL | MIC50 [20]: 0.5 µg/mL | MIC90 [20]: 8 µg/mL | Activity [21]: 0% | Activity [22]: 0% | Activity [23]: 0% | Activity [24]: 0% | MIC50 [25]: 0.5 µg/mL | MIC90 [25]: 8 µg/mL
